High-throughput results from PubChem.
PLCb3 inh = inhibitors of human phospholipase C beta3; hit rate 0.18% among 370,000; inhibition, % at 12.2 µM; Q01970; Purified PLC-beta3, fluorogenic substrate, fluorescence; AID 720704; in the data active = inhibition above about 11%
Target sequence (Q01970 whole entry, looked up): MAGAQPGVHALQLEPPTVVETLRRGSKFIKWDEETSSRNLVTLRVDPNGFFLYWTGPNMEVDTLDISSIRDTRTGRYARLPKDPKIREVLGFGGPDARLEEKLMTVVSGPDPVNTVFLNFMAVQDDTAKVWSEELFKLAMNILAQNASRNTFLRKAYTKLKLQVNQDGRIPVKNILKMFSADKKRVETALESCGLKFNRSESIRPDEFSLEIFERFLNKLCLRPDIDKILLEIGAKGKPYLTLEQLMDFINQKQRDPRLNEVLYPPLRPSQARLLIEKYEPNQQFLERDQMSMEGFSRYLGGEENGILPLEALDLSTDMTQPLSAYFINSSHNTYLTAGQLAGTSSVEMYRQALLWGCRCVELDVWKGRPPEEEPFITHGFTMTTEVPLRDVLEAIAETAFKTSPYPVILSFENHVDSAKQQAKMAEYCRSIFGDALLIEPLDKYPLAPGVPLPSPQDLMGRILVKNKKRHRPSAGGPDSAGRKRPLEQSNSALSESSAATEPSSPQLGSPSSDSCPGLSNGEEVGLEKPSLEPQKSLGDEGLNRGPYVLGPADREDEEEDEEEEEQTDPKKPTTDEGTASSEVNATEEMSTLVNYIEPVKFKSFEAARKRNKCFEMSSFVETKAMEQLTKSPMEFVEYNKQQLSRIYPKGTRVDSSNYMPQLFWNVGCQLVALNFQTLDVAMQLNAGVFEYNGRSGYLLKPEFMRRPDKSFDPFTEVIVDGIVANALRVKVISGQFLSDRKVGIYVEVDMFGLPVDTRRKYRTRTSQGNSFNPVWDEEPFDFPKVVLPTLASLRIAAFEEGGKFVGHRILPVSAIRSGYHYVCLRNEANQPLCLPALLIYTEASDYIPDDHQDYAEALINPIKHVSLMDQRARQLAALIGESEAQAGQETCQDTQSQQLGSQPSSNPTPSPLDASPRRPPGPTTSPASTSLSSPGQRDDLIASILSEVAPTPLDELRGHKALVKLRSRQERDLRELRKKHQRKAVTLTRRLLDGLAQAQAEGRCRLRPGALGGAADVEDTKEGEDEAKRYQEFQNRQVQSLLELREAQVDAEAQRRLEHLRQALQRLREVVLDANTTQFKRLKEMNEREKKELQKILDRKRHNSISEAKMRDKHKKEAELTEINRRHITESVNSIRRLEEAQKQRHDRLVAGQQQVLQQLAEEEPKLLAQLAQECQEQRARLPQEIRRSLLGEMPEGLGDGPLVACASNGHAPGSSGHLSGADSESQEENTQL
PLC-gamma1 inh = PLC-gamma1 (human) inhibition, primary screen. P19174. purified PLC-gamma1, fluorogenic substrate, fluorescence. inhibition, % at 12.2 µM. hit rate 0.84% among 370,000; in the data active = inhibition above about 9.5%
TbMetRS inhib = Trypanosoma brucei MetRS inhibition. purified T. brucei MetRS, ATP depletion, Kinase-Glo luminescence. inhibition, % at 11.9 µM. hit rate 0.4% among 360,000. AID 624268;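 active = inhibition above a per-plate cutoff of the control wells' mean inhibition plus 3 SD, cut at about 5.5% in these data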
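Dosing: 11.9 µM single point; system: parasite MetRS enzyme; technique: luminescence of leftover ATP; times: 15 min enzyme-compound preincubation, 2 h reaction, 10 min detection, 25 °C; replicates: each compound tested once; read-out basis: percent inhibition relative to median high and low control wells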
DAGLB inh = diacylglycerol lipase beta (human) inhibition; HEK293T DAGLB membrane lysate, EnzChek fluorogenic substrate; inhibition, % at 5.17 µM; hit rate 0.059% among 340,000; in the data active = inhibition above about 34%
sPLA2-III inh = Blocks human group III sPLA2 activity; AID 743126; Q9NZ20; inhibition, % at 12.2 µM; hit rate 0.56% among 370,000; QFRET BODIPY PC-A2 liposome hydrolysis, fluorescence;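 active = inhibition above mean plus 3 SD of compounds lying within the high and low control bounds, cut at about 19% in these data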
hGIII sPLA2 conf = human GIII-sPLA2 inhibition, confirmation; shares compounds with sPLA2-III inh; recombinant hGIII-sPLA2, BODIPY PC-A2 QFRET fluorescence; inhibition, % at 12.2 µM; hit rate 34% among 2,000; AID 743280;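 active = mean inhibition across triplicates above the hit cutoff set in the earlier primary screen, cut at about 19% in these data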
535nm interf = optically interferes with 535nm fluorescence in sPLA2 counter-screen | shares compounds with sPLA2-III inh | BODIPY FL product fluorescence interference, QFRET | inhibition, % at 12.2 µM | hit rate 8.5% among 2,000 | AID 743282;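 active = average inhibition above the solvent-only control mean plus 3 SD, cut at about 6% in these data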
BODIPY interf DR = counter-screen for HGIII-sPLA2 inhibitors: 535nm fluorescence interference, dose response; IC50, µM; AID 743455; 240 tested, under 10 active; BODIPY FL product fluorescence interference, cell-free; shares compounds with sPLA2-III inh;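 active = IC50 at or below 10 µM; inactive = IC50 above 10 µM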
Numbers stand for hits; . = inactive; / = no result shown. Sampled rows, rich in hits. Any-hit rate of the full collection: about 1.9%.

SMILES	PLCb3 inh	PLC-gamma1 inh	TbMetRS inhib	DAGLB inh	sPLA2-III inh	hGIII sPLA2 conf	535nm interf	others
N#CCC[C@H]1CC[C@]2(CCCN(C(=O)c3ccccc3)C2)O1	.	.	/	/	19.4	.	.
COc1ccc(NC(=O)CN(C)S(=O)(=O)c2ccccc2)c([N+](=O)[O-])c1	.	.	.	.	.	/	/
CCOC(=O)c1c(C)[nH]c(C(=O)N/N=C/c2cc([N+](=O)[O-])ccc2O)c1C	.	.	.	.	24	.	6.1
S=c1[nH]c2ccccc2n2c(=S)[nH]nc12	.	.	.	.	21	26	.
Oc1ccc(Br)cc1/C=N/NC(=S)NCCc1ccccc1	.	.	.	.	26	24	.
Cc1ccc(NC(=S)N2CCN(Cc3ccccc3)CC2)c(C)c1	.	.	.	.	21	.	.
Nc1ccc(NC(=O)c2cccs2)c(Cl)c1	.	.	.	.	22	.	.
CC1=C(C(=O)Nc2ccccc2C)C(c2ccc(C)o2)NC(=S)N1 (stereo not given)	.	.	.	.	20	22	.
S=c1[nH]nc(COc2ccccc2)n1-c1ccc(Cl)cc1	.	.	.	.	21.9	33.2	.	BODIPY interf DR=.
S=c1[nH]c2cc(Cl)ccc2s1	.	.	.	.	24	21	.
CCC(=O)Nc1c(C(=O)N2CCN(c3ccccn3)CC2)cnn1-c1ccc(C)cc1	.	.	.	.	22	.	.
CCOC(=O)[C@]12CCCC3=C1N(CCC3)C(=O)[C@@H](CC(=O)NCc1ccc(C)o1)C2	.	.	/	/	.	/	/
COc1ccc(C(=S)Nc2ccc(N(C)C)cc2)cc1	.	.	.	.	23	26	.
Nc1ccc2c3c(ccc([N+](=O)[O-])c13)CC2	.	.	.	.	23	34	6.6
CC(=O)Nc1cccc(-c2cc(C(C)=O)c3n(c2=O)CCC3)c1	.	.	/	/	.	/	/
CCOCCn1c(CC)nc2ccccc21	.	.	.	.	.	/	/
Cc1cccc(-c2cccc3c4c([nH]c23)[C@@H]2C[C@H](N(C)C(=O)c3ccco3)[C@H]([C@H](C)O)CN2CC4)c1	.	.	/	/	.	/	/
C[C@@H]1CN(C(=O)OC(C)(C)C)CCN1c1ccc(N2CC[C@H](O)C2)c(C#N)c1	.	.	/	/	21	.	.
Cc1cccc(OCCCSc2nc3ccccc3[nH]2)c1	.	.	.	.	.	/	/
N#Cc1sc2nc3c(c(-c4ccco4)c2c1N)CCCC3	.	.	.	.	.	/	/
CC(C)NC(=S)N/N=C/c1cc(Br)ccc1O	.	.	.	.	29	.	.
CCCS(=O)(=O)NC(=O)C1(C)CCN(C(=O)c2cc(C)n(C(C)(C)C)n2)C1 (stereo not given)	.	.	.	/	.	/	/
O=C(CNC(=S)N(Cc1ccccc1)Cc1cccnc1)NC1CCCC1	.	.	.	.	22.8	.	.
Nc1ccc(Cl)c(NC(=O)c2cccs2)c1	.	.	.	.	.	/	/
CCCCCn1c(N2CCC(Cc3ccccc3)CC2)nc2c1c(=O)[nH]c(=O)n2C	/	/	.	.	/	/	/
SMILES	PLCb3 inh	PLC-gamma1 inh	TbMetRS inhib	DAGLB inh	sPLA2-III inh	hGIII sPLA2 conf	535nm interf	others
CC(C)C(NC(=O)/C=C/c1cccc([N+](=O)[O-])c1)C(C)C	.	.	.	.	.	/	/
O=C(NNC(=O)C12CC3CC(CC(C3)C1)C2)c1ccccn1	.	.	.	.	.	/	/
Cc1nnc(-n2cccc2)s1	.	.	/	/	.	/	/
O=c1[nH]n(Cc2ccccc2)c2ccccc12	.	.	.	.	20	.	.
CC(C)NC(=O)N(C)C[C@H]1OCc2cn(nn2)CCCC(=O)N([C@H](C)CO)C[C@@H]1C	.	.	/	/	.	/	/
CCOc1ccc(-n2c(N)c(-c3nc4ccccc4[nH]3)sc2=S)cc1	.	.	.	.	20	33	.	BODIPY interf DR=.
CCN1C(=O)[C@@H]2[C@@H]3CN(S(=O)(=O)c4ccc(C)cc4)[C@@H](c4ccccc4)[C@@H]3C(=O)C[C@@H]2C1=O	.	.	.	/	.	/	/
C#CCN1C(=O)[C@]2(NCCc3c2[nH]c2ccc(OC)cc32)c2ccccc21	.	.	/	/	.	/	/
CCCCN1CCN(C2=NC(=O)N(c3ccc(Br)cc3)C(=O)C2)CC1	.	.	/	/	.	/	/
N=C(N)SCc1ccccc1Cl	.	.	.	.	34	.	.
CCn1c(CSCc2ccc(Cl)cc2)n[nH]c1=S	.	.	.	.	19	26	.
CCC(=O)Nc1cccc(NC(=S)NC(=O)c2ccc(Cl)cc2Cl)c1	.	.	.	.	21	.	.
S=c1[nH]nc(-c2ccc(Cl)cc2)n1-c1ccc2c(c1)OCCO2	.	.	.	.	20.7	31.7	.	BODIPY interf DR=.
CCOC(=O)NC(=O)c1cn(Nc2ncc(Cl)cc2C(F)(F)F)c(=O)[nH]c1=O	.	.	.	.	.	/	/
Cc1cc(C(=O)NNC(=O)c2ccc(Cl)cc2)c2ccccc2n1	.	.	.	.	.	/	/
c1cc(-c2nnc3n2N=C(c2ccc4c(c2)OCO4)CS3)ccn1	.	.	/	/	22	.	.
O=C(CNc1ccc2ccccc2c1)N/N=C/c1ccncc1	.	.	.	.	19.8	.	.
Cc1c(C(=O)NNC(=S)NCc2ccc(Cl)cc2)oc2ccccc12	.	.	.	.	24	.	16
Fc1cccc(-c2n[nH]c(=S)n2-c2ccccc2)c1	.	.	.	.	25.1	.	.
Cc1cc(C(=O)NNC(=S)NC(C)c2ccccc2)c2ccccc2n1 (stereo not given)	.	.	.	.	23.8	29.1	.	BODIPY interf DR=.
COc1ccc(N/N=C/c2c(C(=O)O)ccc3ccccc23)cc1	.	.	.	.	19.3	.	.
Oc1c(C(Nc2nccs2)c2ccc(C(F)(F)F)cc2)ccc2cccnc12 (stereo not given)	.	.	.	.	40.3	22.8	.
CC(C)(C)c1csc(NC(=O)c2cccnc2)n1	.	.	.	.	.	/	/
